Results published in ChEMBL document CHEMBL4028864 (J Med Chem, 2017).

Key:
Histone deacetylase 1 = Histone deacetylase 1 (Homo sapiens, UniProt Q13547); assay: Inhibition of C-terminal FLAG His tagged full length human recombinant HDAC1 (1 to 482 residues) expressed in baculovirus infected sf21 cells using RHKKAc as substrate in presence of ATP
MCF7 = assay: cells; type: functional, cell-based; settings: Homo sapiens, MCF7, 72 h
MDA-MB-231 = assay: cells; type: functional, cell-based; settings: Homo sapiens, MDA-MB-231, 72 h
[1] = target: T1, Protein deacetylase HDAC6 (Homo sapiens, UniProt Q9UBN7); assay: Inhibition of N-terminal GST tagged human HDAC6 (1 to 1215 residues) expressed in baculovirus infected insect cells using RHKKAc as substrate in presence of ATP
T1 sequence (Q9UBN7 whole entry): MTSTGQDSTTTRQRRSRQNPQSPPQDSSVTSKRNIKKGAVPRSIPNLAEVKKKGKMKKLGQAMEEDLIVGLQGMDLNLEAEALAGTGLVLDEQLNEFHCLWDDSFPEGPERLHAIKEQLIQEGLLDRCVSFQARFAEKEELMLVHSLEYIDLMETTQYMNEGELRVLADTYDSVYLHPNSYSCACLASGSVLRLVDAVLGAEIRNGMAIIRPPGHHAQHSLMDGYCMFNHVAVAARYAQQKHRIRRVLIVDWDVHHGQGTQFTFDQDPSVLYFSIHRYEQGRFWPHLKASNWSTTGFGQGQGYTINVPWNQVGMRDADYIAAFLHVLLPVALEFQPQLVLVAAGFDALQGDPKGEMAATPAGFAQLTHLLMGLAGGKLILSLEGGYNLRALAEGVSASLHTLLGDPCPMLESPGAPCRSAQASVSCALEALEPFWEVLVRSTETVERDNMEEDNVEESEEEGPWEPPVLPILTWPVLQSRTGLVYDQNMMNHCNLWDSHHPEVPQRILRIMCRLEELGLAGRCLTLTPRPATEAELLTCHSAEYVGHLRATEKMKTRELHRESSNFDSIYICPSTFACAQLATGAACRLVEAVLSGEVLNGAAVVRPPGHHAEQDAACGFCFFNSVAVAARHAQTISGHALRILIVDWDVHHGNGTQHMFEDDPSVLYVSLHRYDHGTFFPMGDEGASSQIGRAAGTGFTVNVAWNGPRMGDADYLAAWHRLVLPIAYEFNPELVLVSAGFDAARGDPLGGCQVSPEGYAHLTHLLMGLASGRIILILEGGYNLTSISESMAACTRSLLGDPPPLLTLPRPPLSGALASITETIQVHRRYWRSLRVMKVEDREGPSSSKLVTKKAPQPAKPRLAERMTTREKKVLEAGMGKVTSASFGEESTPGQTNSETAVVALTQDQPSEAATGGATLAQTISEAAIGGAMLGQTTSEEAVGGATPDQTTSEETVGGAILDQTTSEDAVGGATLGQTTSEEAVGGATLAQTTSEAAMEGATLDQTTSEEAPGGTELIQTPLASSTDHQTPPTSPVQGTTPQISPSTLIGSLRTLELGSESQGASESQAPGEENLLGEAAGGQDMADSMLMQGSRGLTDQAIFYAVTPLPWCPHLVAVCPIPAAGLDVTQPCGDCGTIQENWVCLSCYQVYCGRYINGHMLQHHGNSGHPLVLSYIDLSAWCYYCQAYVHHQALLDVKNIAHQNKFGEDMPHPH

[2] = target: T2, Tyrosine-protein kinase JAK2 (Homo sapiens, UniProt O60674); assay: Binding affinity to N-terminal His tagged human recombinant JAK2 (1014 to 1132 residues) expressed in Escherichia coli after 60 to 90 mins by LC/MS analysis; settings: read-out: Kd(app)
PC-3 = assay: cells; type: functional, cell-based; settings: Homo sapiens, PC-3, 72 h
[3] = target: T2, Tyrosine-protein kinase JAK2; assay: Inhibition of human JAK2 using poly[Glu:Tyr] as substrate in presence of [gamma-33P]-ATP
HCT-116 = assay: Antiproliferative activity against human HCT116 cells after 72 hrs by MTT assay; type: functional, cell-based; settings: HCT-116, 72 h
[4] = target: Histone deacetylase 11 (Homo sapiens) (UniProt Q96DB2); assay: Inhibition of C-terminal His tagged human recombinant HDAC11 (1 to 347 residues) expressed in Baculovirus infected insect cells at 10 uM in presence of ATP relative to control
Summary of the method: (§1)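 HDAC enzyme inhibition was run by a contract laboratory.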

[5] = target: T3, Tyrosine-protein kinase JAK3 (Homo sapiens, UniProt P52333); assay: Inhibition of human JAK3 using GEEEEYFELVKKKK as substrate in presence of [gamma-33P]-ATP
T3 sequence (P52333 whole entry): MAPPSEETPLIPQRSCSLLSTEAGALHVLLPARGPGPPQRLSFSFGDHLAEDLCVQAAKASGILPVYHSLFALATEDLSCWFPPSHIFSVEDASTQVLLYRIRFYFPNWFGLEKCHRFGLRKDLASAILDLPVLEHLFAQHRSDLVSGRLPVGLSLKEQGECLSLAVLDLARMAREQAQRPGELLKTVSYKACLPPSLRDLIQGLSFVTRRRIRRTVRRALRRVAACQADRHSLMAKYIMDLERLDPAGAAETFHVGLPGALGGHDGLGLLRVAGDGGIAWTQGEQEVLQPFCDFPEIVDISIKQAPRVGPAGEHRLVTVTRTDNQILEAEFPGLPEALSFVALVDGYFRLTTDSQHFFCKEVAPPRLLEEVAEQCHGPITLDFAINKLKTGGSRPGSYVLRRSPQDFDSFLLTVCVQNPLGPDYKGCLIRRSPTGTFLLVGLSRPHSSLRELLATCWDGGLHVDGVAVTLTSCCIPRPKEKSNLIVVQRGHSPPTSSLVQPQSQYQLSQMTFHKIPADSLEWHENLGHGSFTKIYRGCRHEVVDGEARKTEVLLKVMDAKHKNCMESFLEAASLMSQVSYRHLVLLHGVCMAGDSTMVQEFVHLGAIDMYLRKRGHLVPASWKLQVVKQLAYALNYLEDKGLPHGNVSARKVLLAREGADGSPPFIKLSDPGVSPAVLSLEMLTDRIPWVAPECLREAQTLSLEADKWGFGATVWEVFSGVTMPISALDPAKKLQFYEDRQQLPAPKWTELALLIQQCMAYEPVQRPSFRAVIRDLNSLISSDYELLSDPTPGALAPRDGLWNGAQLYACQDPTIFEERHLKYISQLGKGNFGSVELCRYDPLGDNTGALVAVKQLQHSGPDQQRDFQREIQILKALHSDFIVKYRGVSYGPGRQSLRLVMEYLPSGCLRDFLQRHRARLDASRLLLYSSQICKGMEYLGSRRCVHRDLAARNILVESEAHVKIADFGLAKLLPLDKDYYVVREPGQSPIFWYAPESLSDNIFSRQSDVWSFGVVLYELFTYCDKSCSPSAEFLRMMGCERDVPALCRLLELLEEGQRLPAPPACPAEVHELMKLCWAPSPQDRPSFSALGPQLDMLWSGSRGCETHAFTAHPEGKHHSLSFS
Summary of the method: (§2)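 Kinase inhibition was tested by radiometric "Hotspot" profiling at a contract laboratory with 10 μM ATP.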

[6] = target: Polyamine deacetylase HDAC10 (Homo sapiens, UniProt Q969S8); assay: Inhibition of human HDAC10 using fluorogenic peptide from p53 residues 379 to 382 as substrate in presence of ATP; summary of the method: as §1
[7] = target: Tyrosine-protein kinase JAK1 (Homo sapiens, UniProt P23458); assay: Inhibition of human JAK1 using poly[Glu:Tyr] as substrate in presence of [gamma-33P]-ATP; summary of the method: as §2
[8] = target: Non-receptor tyrosine-protein kinase TYK2 (Homo sapiens, UniProt P29597); assay: Inhibition of human TYK2 using KKSRGDYMTMQIG as substrate in presence of [gamma-33P]-ATP; summary of the method: as §2
[9] = target: Histone deacetylase 3/Nuclear receptor corepressor 2 (HDAC3/NCoR2) (Homo sapiens, UniProt O15379); assay: Inhibition of human recombinant HDAC3 (1 to 428 residues)/N-terminal GST-tagged NCOR2 (395 to 489 residues) expressed in Baculovirus infected insect cells in presence of ATP; summary of the method: as §1
[10] = target: Histone deacetylase 7 (Homo sapiens) (UniProt Q8WUI4); assay: Inhibition of N-terminal GST tagged human recombinant HDAC7 (518 to 991 residues) expressed in Baculovirus infected insect cells at 10 uM in presence of ATP relative to control; summary of the method: as §1
Histone deacetylase 9 = Histone deacetylase 9 (Homo sapiens, UniProt Q9UKV0); assay: Inhibition of HDAC9 (unknown origin) in presence of ATP; summary of the method: as §1
Histone deacetylase 8 = Histone deacetylase 8 (Homo sapiens, UniProt Q9BY41); assay: Inhibition of C-terminal His tagged human recombinant HDAC8 (1 to 377 residues) expressed in Baculovirus infected insect cells in presence of ATP; summary of the method: as §1
[11] = target: Histone deacetylase 4 (Homo sapiens) (UniProt P56524); assay: Inhibition of N-terminal GST tagged/C-terminal His tagged human recombinant HDAC4 (627 to 1084 residues) expressed in Baculovirus infected insect cells in presence of ATP; settings: concentration not given here; summary of the method: as §1
Histone deacetylase 2 = Histone deacetylase 2 (Homo sapiens, UniProt Q92769); assay: Inhibition of C-terminal GST tagged human recombinant HDAC2 (1 to 488 residues) expressed in Baculovirus infected insect cells in presence of ATP; summary of the method: as §1
Histone deacetylase 5 = Histone deacetylase 5 (Homo sapiens, UniProt Q9UQL6); assay: Inhibition of C-terminal His tagged human recombinant HDAC5 (657 to 1123 residues) expressed in Baculovirus infected insect cells in presence of ATP; summary of the method: as §1
Jurkat = assay: cells; type: functional, cell-based; settings: Homo sapiens
HEL 92.1.7 = assay: cells; type: functional, cell-based; settings: Homo sapiens, HEL 92.1.7, 36 h
HL-60 = assay: Antiproliferative activity against human HL60 cells; type: functional, cell-based

Sequence of Histone deacetylase 1 (Q13547 whole entry, the tested form may be a part): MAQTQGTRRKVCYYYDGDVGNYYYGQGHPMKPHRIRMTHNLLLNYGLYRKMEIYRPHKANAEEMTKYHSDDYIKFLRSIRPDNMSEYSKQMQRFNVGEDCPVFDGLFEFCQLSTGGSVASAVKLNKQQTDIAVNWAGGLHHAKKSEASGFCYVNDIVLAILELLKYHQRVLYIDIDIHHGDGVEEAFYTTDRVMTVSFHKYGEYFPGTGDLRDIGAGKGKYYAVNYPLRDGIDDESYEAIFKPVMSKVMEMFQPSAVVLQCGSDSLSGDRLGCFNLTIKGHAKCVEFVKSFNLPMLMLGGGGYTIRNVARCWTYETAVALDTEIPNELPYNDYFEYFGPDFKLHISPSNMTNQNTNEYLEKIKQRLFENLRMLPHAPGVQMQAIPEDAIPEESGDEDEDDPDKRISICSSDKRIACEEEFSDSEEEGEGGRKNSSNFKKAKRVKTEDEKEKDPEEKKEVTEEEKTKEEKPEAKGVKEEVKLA
T2 sequence (O60674 whole entry, the tested form may be a part): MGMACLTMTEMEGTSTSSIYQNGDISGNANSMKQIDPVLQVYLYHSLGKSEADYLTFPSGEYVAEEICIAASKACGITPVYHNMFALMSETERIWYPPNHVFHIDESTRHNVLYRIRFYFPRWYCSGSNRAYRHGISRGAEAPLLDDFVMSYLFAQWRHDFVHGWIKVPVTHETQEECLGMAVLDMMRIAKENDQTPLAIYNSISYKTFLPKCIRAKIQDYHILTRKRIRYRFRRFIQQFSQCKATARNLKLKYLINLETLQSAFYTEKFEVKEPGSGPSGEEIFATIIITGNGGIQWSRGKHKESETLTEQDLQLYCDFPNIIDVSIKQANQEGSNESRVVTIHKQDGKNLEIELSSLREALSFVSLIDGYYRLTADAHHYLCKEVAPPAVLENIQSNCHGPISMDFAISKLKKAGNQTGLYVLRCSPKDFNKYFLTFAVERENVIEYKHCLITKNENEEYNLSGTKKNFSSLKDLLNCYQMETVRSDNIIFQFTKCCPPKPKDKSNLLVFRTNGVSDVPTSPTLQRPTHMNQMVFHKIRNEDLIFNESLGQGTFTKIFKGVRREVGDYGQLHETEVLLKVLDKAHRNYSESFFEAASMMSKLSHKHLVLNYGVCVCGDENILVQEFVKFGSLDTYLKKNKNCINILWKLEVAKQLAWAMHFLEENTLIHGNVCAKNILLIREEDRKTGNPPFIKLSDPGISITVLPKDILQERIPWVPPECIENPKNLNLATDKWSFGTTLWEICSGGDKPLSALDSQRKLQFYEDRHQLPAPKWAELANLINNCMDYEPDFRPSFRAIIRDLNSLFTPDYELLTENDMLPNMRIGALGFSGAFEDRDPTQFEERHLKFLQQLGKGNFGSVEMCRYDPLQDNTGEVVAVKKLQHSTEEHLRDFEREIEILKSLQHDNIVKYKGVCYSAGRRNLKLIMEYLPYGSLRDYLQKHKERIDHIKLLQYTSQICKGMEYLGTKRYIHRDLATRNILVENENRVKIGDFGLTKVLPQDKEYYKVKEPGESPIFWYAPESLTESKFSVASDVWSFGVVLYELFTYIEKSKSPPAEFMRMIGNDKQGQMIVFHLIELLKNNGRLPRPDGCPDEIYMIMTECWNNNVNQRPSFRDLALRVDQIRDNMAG
Sequence of Histone deacetylase 2 (Q92769 whole entry, the tested form may be a part): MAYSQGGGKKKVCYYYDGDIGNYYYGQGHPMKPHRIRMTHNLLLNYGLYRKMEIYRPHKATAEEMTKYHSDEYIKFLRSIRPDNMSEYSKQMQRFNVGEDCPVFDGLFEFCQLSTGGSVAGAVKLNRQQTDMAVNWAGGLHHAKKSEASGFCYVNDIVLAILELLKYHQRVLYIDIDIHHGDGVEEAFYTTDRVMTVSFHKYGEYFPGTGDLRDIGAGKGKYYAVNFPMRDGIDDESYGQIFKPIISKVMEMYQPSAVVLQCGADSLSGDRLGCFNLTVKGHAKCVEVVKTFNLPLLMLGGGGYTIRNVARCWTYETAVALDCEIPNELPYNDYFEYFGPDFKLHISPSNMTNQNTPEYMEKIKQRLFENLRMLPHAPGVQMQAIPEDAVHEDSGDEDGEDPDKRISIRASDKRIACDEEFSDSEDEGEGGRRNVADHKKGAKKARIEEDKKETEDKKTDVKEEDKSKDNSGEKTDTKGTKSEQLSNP
Sequence of Histone deacetylase 7 (Homo sapiens) (Q8WUI4 whole entry, the tested form may be a part): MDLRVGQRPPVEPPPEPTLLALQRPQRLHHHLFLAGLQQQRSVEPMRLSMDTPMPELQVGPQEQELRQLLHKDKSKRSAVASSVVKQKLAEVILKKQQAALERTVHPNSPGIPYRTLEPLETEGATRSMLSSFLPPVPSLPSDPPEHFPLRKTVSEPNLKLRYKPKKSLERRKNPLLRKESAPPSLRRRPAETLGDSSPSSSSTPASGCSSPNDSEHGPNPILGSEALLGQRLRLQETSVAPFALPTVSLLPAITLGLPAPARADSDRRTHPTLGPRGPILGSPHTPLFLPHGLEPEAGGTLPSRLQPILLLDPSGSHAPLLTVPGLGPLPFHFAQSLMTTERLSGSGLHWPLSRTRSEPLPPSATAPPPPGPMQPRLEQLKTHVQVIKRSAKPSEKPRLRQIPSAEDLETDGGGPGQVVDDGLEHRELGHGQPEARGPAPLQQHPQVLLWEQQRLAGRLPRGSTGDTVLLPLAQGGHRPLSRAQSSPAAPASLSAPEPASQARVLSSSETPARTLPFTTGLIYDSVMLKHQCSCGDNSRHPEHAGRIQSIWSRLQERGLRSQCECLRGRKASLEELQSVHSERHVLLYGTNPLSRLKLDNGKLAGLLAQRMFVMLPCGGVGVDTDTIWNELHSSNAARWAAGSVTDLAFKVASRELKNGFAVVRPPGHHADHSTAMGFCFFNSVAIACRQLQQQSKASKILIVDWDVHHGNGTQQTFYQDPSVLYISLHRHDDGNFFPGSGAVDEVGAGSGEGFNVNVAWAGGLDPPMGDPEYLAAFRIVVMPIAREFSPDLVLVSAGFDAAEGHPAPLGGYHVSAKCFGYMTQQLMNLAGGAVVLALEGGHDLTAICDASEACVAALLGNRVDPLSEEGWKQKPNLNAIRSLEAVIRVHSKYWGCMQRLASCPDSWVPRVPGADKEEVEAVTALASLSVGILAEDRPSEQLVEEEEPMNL
Sequence of Histone deacetylase 4 (Homo sapiens) (P56524 whole entry, the tested form may be a part): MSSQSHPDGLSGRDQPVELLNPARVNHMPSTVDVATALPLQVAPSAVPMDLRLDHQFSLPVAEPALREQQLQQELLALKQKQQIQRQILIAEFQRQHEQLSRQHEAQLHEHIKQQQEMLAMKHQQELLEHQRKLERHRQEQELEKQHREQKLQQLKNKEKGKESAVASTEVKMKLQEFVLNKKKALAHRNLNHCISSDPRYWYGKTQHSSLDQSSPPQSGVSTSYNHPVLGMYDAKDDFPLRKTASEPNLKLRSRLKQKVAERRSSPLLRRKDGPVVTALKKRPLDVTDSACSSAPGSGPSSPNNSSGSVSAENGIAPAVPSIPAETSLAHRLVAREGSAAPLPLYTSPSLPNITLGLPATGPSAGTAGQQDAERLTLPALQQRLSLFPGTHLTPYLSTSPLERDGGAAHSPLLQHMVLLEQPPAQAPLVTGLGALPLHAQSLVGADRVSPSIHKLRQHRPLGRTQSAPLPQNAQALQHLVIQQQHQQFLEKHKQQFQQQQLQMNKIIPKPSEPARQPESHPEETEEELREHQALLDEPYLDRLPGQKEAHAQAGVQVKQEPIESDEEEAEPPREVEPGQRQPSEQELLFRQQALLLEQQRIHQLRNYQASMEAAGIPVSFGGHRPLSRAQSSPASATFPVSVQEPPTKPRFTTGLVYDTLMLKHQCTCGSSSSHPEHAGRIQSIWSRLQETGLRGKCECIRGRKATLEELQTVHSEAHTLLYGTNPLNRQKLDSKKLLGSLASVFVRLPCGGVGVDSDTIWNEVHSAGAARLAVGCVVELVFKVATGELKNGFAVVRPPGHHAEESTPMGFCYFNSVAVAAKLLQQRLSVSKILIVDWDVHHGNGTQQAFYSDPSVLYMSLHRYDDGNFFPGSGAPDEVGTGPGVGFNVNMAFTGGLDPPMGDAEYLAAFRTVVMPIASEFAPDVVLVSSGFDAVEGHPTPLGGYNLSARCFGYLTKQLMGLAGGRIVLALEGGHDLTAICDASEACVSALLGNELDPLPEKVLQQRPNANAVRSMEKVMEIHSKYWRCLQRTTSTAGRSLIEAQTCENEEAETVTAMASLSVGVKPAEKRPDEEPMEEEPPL
Sequence of Histone deacetylase 8 (Q9BY41 whole entry, the tested form may be a part): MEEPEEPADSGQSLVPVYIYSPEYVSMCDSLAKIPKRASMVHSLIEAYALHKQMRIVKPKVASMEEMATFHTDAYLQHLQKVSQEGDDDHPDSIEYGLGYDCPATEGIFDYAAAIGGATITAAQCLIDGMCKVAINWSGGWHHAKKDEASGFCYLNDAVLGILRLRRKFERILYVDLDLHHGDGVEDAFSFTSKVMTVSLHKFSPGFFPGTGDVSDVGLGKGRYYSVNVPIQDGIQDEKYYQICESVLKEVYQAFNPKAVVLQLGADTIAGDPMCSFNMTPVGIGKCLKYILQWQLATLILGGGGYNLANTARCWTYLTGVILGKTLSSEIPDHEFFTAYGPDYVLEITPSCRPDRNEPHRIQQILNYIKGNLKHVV
Sequence of Histone deacetylase 11 (Homo sapiens) (Q96DB2 whole entry, the tested form may be a part): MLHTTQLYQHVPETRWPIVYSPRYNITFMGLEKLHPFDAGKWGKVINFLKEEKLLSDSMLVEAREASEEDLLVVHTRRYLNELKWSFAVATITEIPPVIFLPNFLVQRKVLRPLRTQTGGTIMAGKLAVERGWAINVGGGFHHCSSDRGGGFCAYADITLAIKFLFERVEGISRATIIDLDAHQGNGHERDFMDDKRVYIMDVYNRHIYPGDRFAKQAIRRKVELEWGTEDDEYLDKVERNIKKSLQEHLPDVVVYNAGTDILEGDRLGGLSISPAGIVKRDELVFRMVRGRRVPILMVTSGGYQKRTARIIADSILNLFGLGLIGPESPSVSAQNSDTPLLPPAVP

SMILES | IC50 (Histone deacetylase 1) | IC50 (MCF7) | IC50 (MDA-MB-231) | IC50 [1] | Kd [2] | IC50 (PC-3) | IC50 [3] | IC50 (HCT-116) | other results
CC(CCCCCC(=O)NO)n1cc(-c2ncnc3[nH]ccc23)cn1 (centres undefined) | 6 nM | – | – | 1 nM | – | – | 65 nM | – | inhibition [4]: 40%; IC50 [5]: 436 nM; IC50 [6]: 31 nM; IC50 [7]: 11 nM; IC50 [8]: 144 nM; IC50 [9]: 24 nM; inhibition [10]: 33%; IC50 (Histone deacetylase 9): 8500 nM; IC50 (Histone deacetylase 8): 310 nM; inhibition [11]: 8%; IC50 (Histone deacetylase 2): 47 nM; IC50 (Histone deacetylase 5): 7400 nM
O=C(CCCCCn1cc(-c2ncnc3[nH]ccc23)cn1)NO | 138 nM | 8160 nM | – | 2.9 nM | – | 18800 nM | – | 8990 nM | –
O=C(CCCCn1cc(-c2ncnc3[nH]ccc23)cn1)NO | 854 nM | 12800 nM | 17300 nM | 6 nM | – | > 100000 nM | – | 46200 nM | –
CN1CCc2c(c3ccccc3n2Cc2ccc(C(=O)NO)cc2)C1 [TUBASTATIN A] | – | 3700 nM | 10400 nM | – | – | 8600 nM | – | 2000 nM | IC50 (Jurkat): > 4000 nM; IC50 (HEL 92.1.7): > 4000 nM; IC50 (HL-60): > 4000 nM

Second part, led by results:

IC50 (Histone deacetylase 1) | IC50 (MCF7) | IC50 (MDA-MB-231) | IC50 [1] | Kd [2] | IC50 (PC-3) | IC50 [3] | IC50 (HCT-116) | SMILES | other results
265 nM | > 50000 nM | 70000 nM | 0.9 nM | 2000 nM | > 50000 nM | 865 nM | 23000 nM | O=C(CCCCCCC(=O)Nc1ccc(CCCn2cc(-c3ncnc4[nH]ccc34)cn2)cc1)NO | –
3540 nM | 13300 nM | 12900 nM | 88 nM | < 1000 nM | 54300 nM | 43 nM | 41100 nM | O=C(CCCCCCCCCCn1cc(-c2ncnc3[nH]ccc23)cn1)NO | –
